Reference: PMC5499931 (OncoTargets and therapy, 2017)
“Also recorded” adds a separate entry of the source. *1 amine or outer side, *2 acyl side, *3 side chain or, on linkers, in order; H or OH if unused. Where a SMILES comes first, the peptide text is derived from it. Side-chain parts run from the residue outwards. [ ]: non-standard residue; d: D form. The star is where a group is joined. Ethylenediamine = C(CN[*:2])N[*:1]; Hyp = O=C(O)[C@@H]1C[C@@H](O)CN1; Phg = N[C@H](C(=O)O)c1ccccc1; CO = O=C([*:1])[*:2]; Bn = c1ccc(C*)cc1

Columns and labels:
[1] = tested on: patients with advanced NETs; assay: MTD/dose-limiting toxicity; format: in vivo, human; conditions: 80 and 120 mg; first two treatment cycles
Procedure, shortened: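 Dose escalation in cohorts of 3–6 patients, starting at 80 mg IM every 28 days. Later doses were chosen in 20 mg multiples by a two-parameter Bayesian logistic regression model with overdose control. Intra-patient escalation was not allowed; de-escalation was permitted. DLT window was the first two 28-day cycles. Evaluable patients had two injections with sufficient safety evaluation, or a DLT. MTD was defined as the highest dose with expected DLT in ≤33%.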

[2] = tested on: patients with advanced NETs; assay: AEs regardless of study drug relationship; format: in vivo, human
Procedure, shortened: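 Open-label, multicentre phase I in adults with advanced, well- or moderately differentiated NETs progressing within the prior 12 months; HbA1c >7.0% excluded. Test compound given as long-acting IM injection every 28 days. Safety set was everyone receiving at least one dose, grouped by first dose received. AEs coded by MedDRA 18.0; laboratory abnormalities graded by CTCAE 3.0.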

[3] = tested on: patients with advanced NETs; assay: Bradycardia; format: in vivo, human; conditions: for Odds ratio [95% CI] of bradycardia (HR <40 bpm) for a 1.5-fold increase in pasireotide concentration: logistic regression, not statistically significant
Procedure, shortened: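 HR recorded by 24-hour Holter on Cycle 1 Day 1 and Cycle 2 Day 1 in all patients. Bradycardia, defined as minimum HR <40 bpm, was analysed by pooling vital signs, 12-lead ECG and Holter data. Post hoc review covered dose-escalation cohorts plus the 120 mg expansion cohort. Dosing was IM every 28 days.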

[4] = Pasireotide plasma concentrations; format: in vivo; conditions: human, im
[5] = tested on: patients with advanced carcinoid syndrome refractory to octreotide LAR; conditions: pasireotide LAR 60 mg vs octreotide LAR 30 mg; cited from earlier work

Compound | Protocol-defined dose-limiting toxicities (DLTs) [1] | AEs of any grade, patients ([2]; 80 mg) [%] | AEs, Total ([2]; 80 mg i.m./28 days (n=13), Grade 3/4) | AEs, Total ([2]; 80 mg i.m./28 days (n=13), all grade) | AEs of any grade, patients ([2]; 120 mg) [%] | AEs, Total ([2]; 120 mg i.m./28 days (n=16), Grade 3/4) | AEs, Total ([2]; 120 mg i.m./28 days (n=16), all grade) | AEs, Total ([2]; all patients, 80 or 120 mg (N=29), Grade 3/4) | AEs, Total ([2]; all patients, 80 or 120 mg (N=29), all grade) | Incidence of bradycardia (HR <40 bpm) ([3]; 120 mg (5/16), Holter assessment, post hoc) [%] | Odds ratio [95% CI] of bradycardia (HR <40 bpm) for a 1.5-fold increase in pasireotide concentration ([3]; day time (6 am through 10 pm)) | Odds ratio [95% CI] of bradycardia (HR <40 bpm) for a 1.5-fold increase in pasireotide concentration ([3]; night time (10 pm through 6 am)) | Cmax ([4]; 80 mg) [ng/mL] | Cmax ([4]; 120 mg) [ng/mL] | Tumor control rate at month 6 [5] [%]
NCCCC[C@@H]1NC(=O)[C@@H](Cc2c[nH]c3ccccc23)NC(=O)[C@H](c2ccccc2)NC(=O)[C@@H]2C[C@@H](OC(=O)NCCN)CN2C(=O)[C@H](Cc2ccccc2)NC(=O)[C@H](Cc2ccc(OCc3ccccc3)cc2)NC1=O [Pasireotide LAR, pasireotide] (cyclo([Hyp]([CO-Ethylenediamine])[Phg][dW]KY(Bn)F)) | No protocol-defined dose-limiting toxicities; also recorded: no protocol-defined DLTs | 92 | 9 (69.2) n (%) | 12 (92.3) n (%) | 100 | 11 (68.8) n (%) | 16 (100) n (%) | 20 (69.0) n (%) | 28 (96.6) n (%) | 31 | 1.67 [0.38–7.34] | 2.02 [0.49–8.29] | 13.7 ± 11.5 | 23.2 ± 31.4 | 
octreotide [octreotide LAR] |  |  |  |  |  |  |  |  |  |  |  |  |  |  | 46.2
